Assay results from the RNAGym collection of RNA variant scans (doi:10.1126/science.aae0568).
Fewer inactive variants are shown than the library holds.

B1: tRNA (parent)
chain: GUUCCGUUGGCGUAAUGGUAACGCGUCUCCCUCCUAAGGAGAAGACUGCGGGUUCGAGUCCCGUACGGAACG

Variants of: B1
Assay: yeast fitness relative to wild type (ratio to wild type); higher = fitter; tRNA-Arg(CCU), competitive growth, 37 C, YPD
In short: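 Changes in genotype frequencies gave Darwinian fitness relative to wild type. Frequencies were read by 100-nucleotide paired-end sequencing of gene amplicons before and after pooled Saccharomyces cerevisiae strains, carrying tRNA-Arg(CCU) gene variants at the native locus, were competed in YPD at 37°C for 24 hours in six replicates. A genotype was kept only with ≥ 100 starting reads, and estimates < 0.5 were set to 0.5.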

Variant | yeast fitness
A14G A43C | 0.823
A15C A20G C61U C62U A69G | 0.764
U8A C11A A14G C24A C29A C34U C61G A65C | ≤ 0.5
U2A C27U G67A | 0.531
U8G A21C A43U U59A G63A | ≤ 0.5
C5U C22G C24A A57C | ≤ 0.5
U16C C29G U53A | ≤ 0.5
C24U U47C G63A | 0.829
U28C G52A C61U | 0.698
A14G G18A U26A U32C | ≤ 0.5
C22U A42G A45C C55G U64G | ≤ 0.5
C4G C5G C29A C34U A42U G50C | 0.531
U13A U32C A65C | 0.539
U28C A37U A57C A69U A70C | ≤ 0.5
G12A C29U G56C | ≤ 0.5
G67A A69U | 0.733
C49U U64A A69U | 0.558
C4G C27A C46U | 0.539
A20U C31U C62U | 0.826
C5G C61U A69U | 0.775
C27A G56C | 0.627

Variant | yeast fitness
C24G C29A C30U G50A C62U | ≤ 0.5
C27U A45C G48A A57U G68C | 0.562
G17C G44A A45C | ≤ 0.5
C4U U7A C49U | 0.58
U8C C27U C62U | 0.736
U16C C46U | 1.05
C5U G17U C29G C31G A36U A37C A69C | ≤ 0.5
G12A G38A G48A | ≤ 0.5
A37U C49U U64C | 0.545
C11G C49G C60A A70U | ≤ 0.5
C33U A43U C55U | ≤ 0.5
C11U C33G A36U A42G | ≤ 0.5
C46G A69C | 0.972
U16A A37C C55U | ≤ 0.5
U7C A42U A43G | 0.53
A20U G50A A57U C60G A65U | 0.531
A20U A45U | 0.777
C5G A15U C46U A70G | ≤ 0.5
C24U G44A C49A U59A | 0.528
G6A U35G A43C G51A | ≤ 0.5
C5U G17A C66A | 0.522

Variant | yeast fitness
A40U A42G G63A | 0.511
U7G G12C G23C C29G C60A | ≤ 0.5
A15U A37U G67C | ≤ 0.5
C24U A42U A43C A57C C60A | 0.637
C29G G56C | ≤ 0.5
G12A C24G U26G G39C C49G A65G | ≤ 0.5
U8C A15U C22U A40C G48C U54C C62U | 0.557
U16G G18C U59A A65U C66A | ≤ 0.5
G48C C66A | 0.633
C33G U47A | 0.579
C31A A43G A70U | 0.708
C4A U8G G41C A45G | 0.703
U2A C4A U26C C31U G38A | ≤ 0.5
C30G A42G | 0.626
C34U U35C | 0.607
G6A G9C C46G | 0.561
C31G A36U G39A C62U | ≤ 0.5
G10A C22U U47C | ≤ 0.5
C4A C24U G58A C62U | 0.587
C5U A14C A45C A65C | 0.561
C22G C31U C62U A65U | ≤ 0.5

Variant | yeast fitness
A15C U16C | 0.678
C11U U19C G67C | 0.566
C4G U47G U59A C66A | ≤ 0.5
C27U G51A U64A A69G | ≤ 0.5
U8C C33U A70U | ≤ 0.5
C24G C33U A37U G67A | ≤ 0.5
G17A C61G G68A | ≤ 0.5
C5U A37U C61U | 0.623
G6A G50A G58A | 0.698
C61U U64C | 0.902
C24U C27U C29G G38C A42C | 0.577
U13G A42C U54A G67C A69U | ≤ 0.5
C33U G51A A65U | ≤ 0.5
C22A A69C | 0.874
U19A A37U | 0.747
U28A A57U | 0.598
U8C A14C C33A C46A G67A | ≤ 0.5
G39A C61U C62A | 0.558
C5A G9C A40G | ≤ 0.5
G9A G68A A69C | 0.802
